pIC50: −log10 of the molar value.
Key:
[1] = target: Insulin-like growth factor 1 receptor (Homo sapiens) (UniProt P08069); experiment: Inhibition of IGF1R (unknown origin) at 1 uM by mobility shift microfluidics platform based assay relative to control
[2] = target: AMP-activated protein kinase (AMPK) alpha-1/beta-1/gamma-1 (Homo sapiens) (UniProt P54619+Q9Y478+Q13131); experiment: Inhibition of AMP-A1B1G1 (unknown origin) at 1 uM by mobility shift microfluidics platform based assay relative to control; type: protein-complex assay
[3] = target: Tyrosine-protein kinase receptor TYRO3 (Homo sapiens) (UniProt Q06418); experiment: Inhibition of TYRO3 (unknown origin) at 1 uM by mobility shift microfluidics platform based assay relative to control
[4] = target: Mitogen-activated protein kinase kinase kinase 7 (Homo sapiens) (UniProt O43318); experiment: Inhibition of TAK1 (unknown origin) at 1 uM by mobility shift microfluidics platform based assay relative to control
[5] = target: Receptor tyrosine-protein kinase erbB-2 (Homo sapiens) (UniProt P04626); experiment: Inhibition of ERB-B2 (unknown origin) at 1 uM by mobility shift microfluidics platform based assay relative to control
[6] = target: High affinity nerve growth factor receptor (Homo sapiens) (UniProt P04629); experiment: Inhibition of TRKA (unknown origin) at 1 uM by mobility shift microfluidics platform based assay relative to control
[7] = target: Dual specificity tyrosine-phosphorylation-regulated kinase 3 (Homo sapiens) (UniProt O43781); experiment: Inhibition of DYRK3 (unknown origin) at 1 uM by mobility shift microfluidics platform based assay relative to control
[8] = target: Homeodomain-interacting protein kinase 1 (Homo sapiens) (UniProt Q86Z02); experiment: Inhibition of HIPK1 (unknown origin) at 1 uM by mobility shift microfluidics platform based assay relative to control
[9] = Apparent permeability from basolateral to apical side in human Caco2 cells in absence of P-gp inhibitor by LC-MS/MS analysis; type: ADME, cell-based; details: Caco-2
In short: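 Caco-2 monolayer permeability, measured apical-to-basolateral and basolateral-to-apical. Compound concentrations were quantified by LC-MS/MS, and apparent permeability coefficients (Papp, cm/s) were calculated from them.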

[10] = target: Ephrin type-A receptor 5 (Homo sapiens) (UniProt P54756); experiment: Inhibition of EPH-A5 (unknown origin) at 1 uM by mobility shift microfluidics platform based assay relative to control
[11] = target: Rho-associated protein kinase 1 (Homo sapiens) (UniProt Q13464); experiment: Inhibition of ROCK1 (unknown origin) at 1 uM by mobility shift microfluidics platform based assay relative to control
[12] = target: Ephrin type-A receptor 8 (Homo sapiens) (UniProt P29322); experiment: Inhibition of EPH-A8 (unknown origin) at 1 uM by mobility shift microfluidics platform based assay relative to control
[13] = target: Calcium/calmodulin-dependent protein kinase type II subunit alpha (Homo sapiens) (UniProt Q9UQM7); experiment: Inhibition of CAMK2A (unknown origin) at 1 uM by mobility shift microfluidics platform based assay relative to control
[14] = target: Tyrosine-protein kinase HCK (Homo sapiens) (UniProt P08631); experiment: Inhibition of HCK (unknown origin) at 1 uM by mobility shift microfluidics platform based assay relative to control
[15] = target: Serine/threonine-protein kinase 4 (Homo sapiens) (UniProt Q13043); experiment: Inhibition of MST1 (unknown origin) at 1 uM by mobility shift microfluidics platform based assay relative to control
[16] = target: Ribosomal protein S6 kinase beta-1 (Homo sapiens) (UniProt P23443); experiment: Inhibition of P70S6K1 (unknown origin) at 1 uM by mobility shift microfluidics platform based assay relative to control
[17] = target: Dual specificity tyrosine-phosphorylation-regulated kinase 2 (Homo sapiens) (UniProt Q92630); experiment: Inhibition of DYRK2 (unknown origin) at 1 uM by mobility shift microfluidics platform based assay relative to control
[18] = target: Serine/threonine-protein kinase 38-like (Homo sapiens) (UniProt Q9Y2H1); experiment: Inhibition of NDR2 (unknown origin) at 1 uM by mobility shift microfluidics platform based assay relative to control
[19] = target: Serine/threonine-protein kinase D2 (Homo sapiens) (UniProt Q9BZL6); experiment: Inhibition of PRKD2 (unknown origin) at 1 uM by mobility shift microfluidics platform based assay relative to control
[20] = target: Dual specificity mitogen-activated protein kinase kinase 2 (Homo sapiens) (UniProt P36507); experiment: Inhibition of MEK2 (unknown origin) at 1 uM by mobility shift microfluidics platform based assay relative to control
[21] = target: Cyclin-dependent kinase 1 (Homo sapiens) (UniProt P06493); experiment: Inhibition of CDK1 (unknown origin) at 1 uM by mobility shift microfluidics platform based assay relative to control
[22] = target: Proto-oncogene tyrosine-protein kinase receptor Ret (Homo sapiens) (UniProt P07949); experiment: Inhibition of RET (unknown origin) at 1 uM by mobility shift microfluidics platform based assay relative to control
[23] = target: Mitogen-activated protein kinase 10 (Homo sapiens) (UniProt P53779); experiment: Inhibition of JNK3 (unknown origin) at 1 uM by mobility shift microfluidics platform based assay relative to control
[24] = target: Serine/threonine-protein kinase B-raf (Homo sapiens, UniProt P15056, V600E); experiment: Inhibition of full length FLAG-tagged BRAF V600E mutant (unknown origin) expressed in HEK293 cells assessed as decrease in MEK phosphorylation by immunoblotting assay; type: cell-based
[25] = target: MAP/microtubule affinity-regulating kinase 3 (Homo sapiens) (UniProt P27448); experiment: Inhibition of MARK3 (unknown origin) at 1 uM by mobility shift microfluidics platform based assay relative to control
[26] = target: Tyrosine-protein kinase FRK (Homo sapiens) (UniProt P42685); experiment: Inhibition of PTK5 (unknown origin) at 1 uM by mobility shift microfluidics platform based assay relative to control
[27] = target: Tyrosine-protein kinase ITK/TSK (Homo sapiens) (UniProt Q08881); experiment: Inhibition of ITK (unknown origin) at 1 uM by mobility shift microfluidics platform based assay relative to control
[28] = target: Cyclin-dependent kinase 2 (Homo sapiens) (UniProt P24941); experiment: Inhibition of CDK2 (unknown origin) at 1 uM by mobility shift microfluidics platform based assay relative to control
[29] = target: Cyclin-T1/Cyclin-dependent-like kinase 5 (Homo sapiens) (UniProt Q00535+O60563); experiment: Inhibition of CDK5/cyclin T1 (unknown origin) at 1 uM by mobility shift microfluidics platform based assay relative to control; type: protein-complex assay
[30] = target: Homeodomain-interacting protein kinase 2 (Homo sapiens) (UniProt Q9H2X6); experiment: Inhibition of HIPK2 (unknown origin) at 1 uM by mobility shift microfluidics platform based assay relative to control
[31] = target: Ephrin type-A receptor 4 (Homo sapiens) (UniProt P54764); experiment: Inhibition of EPH-A4 (unknown origin) at 1 uM by mobility shift microfluidics platform based assay relative to control
[32] = target: Serine/threonine-protein kinase B-raf (Homo sapiens) (UniProt P15056); experiment: Inhibition of BRAF (unknown origin) at 1 uM by mobility shift microfluidics platform based assay relative to control
Sequence of Serine/threonine-protein kinase B-raf (Homo sapiens) (P15056 whole entry): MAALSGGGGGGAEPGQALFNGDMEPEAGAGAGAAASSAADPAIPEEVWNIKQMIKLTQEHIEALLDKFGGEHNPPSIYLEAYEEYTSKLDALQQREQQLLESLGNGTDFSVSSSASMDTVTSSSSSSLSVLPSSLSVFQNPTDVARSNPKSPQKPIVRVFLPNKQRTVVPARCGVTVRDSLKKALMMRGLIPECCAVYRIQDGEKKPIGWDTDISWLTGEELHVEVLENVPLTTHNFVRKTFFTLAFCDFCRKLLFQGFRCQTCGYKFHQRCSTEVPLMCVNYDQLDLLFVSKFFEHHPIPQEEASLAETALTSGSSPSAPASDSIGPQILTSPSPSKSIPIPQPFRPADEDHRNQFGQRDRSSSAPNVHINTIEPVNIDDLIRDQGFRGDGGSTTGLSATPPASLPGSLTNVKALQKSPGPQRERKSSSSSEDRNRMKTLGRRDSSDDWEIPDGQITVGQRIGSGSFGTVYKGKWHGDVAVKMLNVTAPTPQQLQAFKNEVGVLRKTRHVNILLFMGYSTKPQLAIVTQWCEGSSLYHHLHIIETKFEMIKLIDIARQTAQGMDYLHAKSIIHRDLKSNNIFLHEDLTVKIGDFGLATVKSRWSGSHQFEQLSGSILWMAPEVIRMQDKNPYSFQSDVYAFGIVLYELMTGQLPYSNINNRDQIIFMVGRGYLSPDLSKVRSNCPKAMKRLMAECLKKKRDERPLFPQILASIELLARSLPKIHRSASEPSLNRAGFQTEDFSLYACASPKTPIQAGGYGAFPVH

Sequence of Proto-oncogene tyrosine-protein kinase receptor Ret (Homo sapiens) (P07949 whole entry): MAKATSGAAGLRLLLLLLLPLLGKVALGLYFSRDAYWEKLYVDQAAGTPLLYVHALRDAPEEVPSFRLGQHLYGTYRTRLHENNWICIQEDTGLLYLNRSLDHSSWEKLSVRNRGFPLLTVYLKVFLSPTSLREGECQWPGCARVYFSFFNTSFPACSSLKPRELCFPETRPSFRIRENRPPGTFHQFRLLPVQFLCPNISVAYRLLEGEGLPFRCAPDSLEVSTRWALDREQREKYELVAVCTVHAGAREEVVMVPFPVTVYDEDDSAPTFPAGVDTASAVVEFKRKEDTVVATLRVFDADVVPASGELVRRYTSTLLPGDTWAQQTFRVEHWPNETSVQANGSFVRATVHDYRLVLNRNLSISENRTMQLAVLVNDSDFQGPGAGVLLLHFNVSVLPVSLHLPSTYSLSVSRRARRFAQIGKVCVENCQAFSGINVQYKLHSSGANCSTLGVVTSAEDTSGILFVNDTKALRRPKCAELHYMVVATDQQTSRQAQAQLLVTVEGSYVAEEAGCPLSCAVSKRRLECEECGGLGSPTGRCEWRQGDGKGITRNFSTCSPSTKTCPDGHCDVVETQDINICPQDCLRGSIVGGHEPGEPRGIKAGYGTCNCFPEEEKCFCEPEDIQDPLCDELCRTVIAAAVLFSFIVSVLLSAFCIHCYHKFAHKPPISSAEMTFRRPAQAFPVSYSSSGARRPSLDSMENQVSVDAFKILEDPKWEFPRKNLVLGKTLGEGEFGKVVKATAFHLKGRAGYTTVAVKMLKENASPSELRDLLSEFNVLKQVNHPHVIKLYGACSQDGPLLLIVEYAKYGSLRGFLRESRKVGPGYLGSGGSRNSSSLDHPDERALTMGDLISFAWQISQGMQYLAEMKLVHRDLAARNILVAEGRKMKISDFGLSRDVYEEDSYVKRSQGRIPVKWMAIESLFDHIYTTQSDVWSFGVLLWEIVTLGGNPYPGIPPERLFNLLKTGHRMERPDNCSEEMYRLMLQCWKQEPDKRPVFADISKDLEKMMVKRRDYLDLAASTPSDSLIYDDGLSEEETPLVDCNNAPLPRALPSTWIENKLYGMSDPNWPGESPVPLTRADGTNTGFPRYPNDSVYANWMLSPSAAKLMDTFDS
Sequence of Serine/threonine-protein kinase 38-like (Homo sapiens) (Q9Y2H1 2-464 limits assumed): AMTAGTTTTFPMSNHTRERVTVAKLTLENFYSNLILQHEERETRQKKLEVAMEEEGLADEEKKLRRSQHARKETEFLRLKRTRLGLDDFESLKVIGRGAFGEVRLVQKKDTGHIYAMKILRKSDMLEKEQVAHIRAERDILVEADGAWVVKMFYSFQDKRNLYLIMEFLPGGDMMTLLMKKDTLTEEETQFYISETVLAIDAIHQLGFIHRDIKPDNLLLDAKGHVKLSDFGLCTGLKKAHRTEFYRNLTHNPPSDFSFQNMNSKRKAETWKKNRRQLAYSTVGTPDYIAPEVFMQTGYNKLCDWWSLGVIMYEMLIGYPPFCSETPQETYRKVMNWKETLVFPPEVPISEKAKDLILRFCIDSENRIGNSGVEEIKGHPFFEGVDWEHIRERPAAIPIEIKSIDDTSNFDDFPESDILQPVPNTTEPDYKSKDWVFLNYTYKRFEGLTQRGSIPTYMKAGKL
Sequence of Serine/threonine-protein kinase 4 (Homo sapiens) (Q13043 whole entry): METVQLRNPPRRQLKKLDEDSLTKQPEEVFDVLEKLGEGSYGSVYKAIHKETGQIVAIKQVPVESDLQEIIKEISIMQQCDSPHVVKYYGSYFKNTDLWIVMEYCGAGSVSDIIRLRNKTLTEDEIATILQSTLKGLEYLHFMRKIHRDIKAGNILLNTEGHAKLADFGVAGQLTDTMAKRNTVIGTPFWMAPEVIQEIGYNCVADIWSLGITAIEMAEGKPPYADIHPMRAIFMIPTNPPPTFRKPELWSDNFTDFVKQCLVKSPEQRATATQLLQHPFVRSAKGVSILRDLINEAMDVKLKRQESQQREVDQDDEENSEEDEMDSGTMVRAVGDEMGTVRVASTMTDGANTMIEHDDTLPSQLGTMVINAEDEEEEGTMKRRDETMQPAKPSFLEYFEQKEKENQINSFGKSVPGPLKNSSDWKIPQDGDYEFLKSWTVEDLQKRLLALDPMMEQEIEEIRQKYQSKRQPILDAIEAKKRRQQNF
Sequence of Ephrin type-A receptor 4 (Homo sapiens) (P54764 whole entry): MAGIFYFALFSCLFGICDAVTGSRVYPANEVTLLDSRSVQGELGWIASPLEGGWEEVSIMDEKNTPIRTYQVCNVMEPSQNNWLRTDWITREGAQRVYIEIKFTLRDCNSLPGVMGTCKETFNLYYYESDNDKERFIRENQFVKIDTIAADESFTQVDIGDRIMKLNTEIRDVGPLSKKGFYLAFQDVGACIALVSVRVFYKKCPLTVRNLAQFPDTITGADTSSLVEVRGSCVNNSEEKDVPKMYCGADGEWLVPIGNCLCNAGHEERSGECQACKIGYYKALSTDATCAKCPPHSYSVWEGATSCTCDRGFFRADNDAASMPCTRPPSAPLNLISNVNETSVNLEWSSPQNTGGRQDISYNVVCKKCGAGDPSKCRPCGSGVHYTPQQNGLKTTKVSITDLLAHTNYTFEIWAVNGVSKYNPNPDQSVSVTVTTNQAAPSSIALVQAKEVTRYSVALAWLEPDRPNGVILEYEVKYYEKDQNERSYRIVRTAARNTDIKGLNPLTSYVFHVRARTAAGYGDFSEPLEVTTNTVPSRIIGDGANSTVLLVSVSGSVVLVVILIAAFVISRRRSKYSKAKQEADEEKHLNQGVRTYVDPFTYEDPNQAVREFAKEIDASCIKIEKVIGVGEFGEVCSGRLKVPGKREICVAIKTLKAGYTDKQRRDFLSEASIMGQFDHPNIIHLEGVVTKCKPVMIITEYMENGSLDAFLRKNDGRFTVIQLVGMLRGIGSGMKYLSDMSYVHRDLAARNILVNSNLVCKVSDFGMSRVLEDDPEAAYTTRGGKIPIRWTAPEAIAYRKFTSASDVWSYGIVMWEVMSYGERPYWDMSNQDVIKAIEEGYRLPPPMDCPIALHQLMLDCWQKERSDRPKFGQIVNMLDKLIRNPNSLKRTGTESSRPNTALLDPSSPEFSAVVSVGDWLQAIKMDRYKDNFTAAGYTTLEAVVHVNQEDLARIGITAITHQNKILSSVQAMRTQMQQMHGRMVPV
Sequence of Serine/threonine-protein kinase B-raf (P15056 2-766 V600E limits assumed): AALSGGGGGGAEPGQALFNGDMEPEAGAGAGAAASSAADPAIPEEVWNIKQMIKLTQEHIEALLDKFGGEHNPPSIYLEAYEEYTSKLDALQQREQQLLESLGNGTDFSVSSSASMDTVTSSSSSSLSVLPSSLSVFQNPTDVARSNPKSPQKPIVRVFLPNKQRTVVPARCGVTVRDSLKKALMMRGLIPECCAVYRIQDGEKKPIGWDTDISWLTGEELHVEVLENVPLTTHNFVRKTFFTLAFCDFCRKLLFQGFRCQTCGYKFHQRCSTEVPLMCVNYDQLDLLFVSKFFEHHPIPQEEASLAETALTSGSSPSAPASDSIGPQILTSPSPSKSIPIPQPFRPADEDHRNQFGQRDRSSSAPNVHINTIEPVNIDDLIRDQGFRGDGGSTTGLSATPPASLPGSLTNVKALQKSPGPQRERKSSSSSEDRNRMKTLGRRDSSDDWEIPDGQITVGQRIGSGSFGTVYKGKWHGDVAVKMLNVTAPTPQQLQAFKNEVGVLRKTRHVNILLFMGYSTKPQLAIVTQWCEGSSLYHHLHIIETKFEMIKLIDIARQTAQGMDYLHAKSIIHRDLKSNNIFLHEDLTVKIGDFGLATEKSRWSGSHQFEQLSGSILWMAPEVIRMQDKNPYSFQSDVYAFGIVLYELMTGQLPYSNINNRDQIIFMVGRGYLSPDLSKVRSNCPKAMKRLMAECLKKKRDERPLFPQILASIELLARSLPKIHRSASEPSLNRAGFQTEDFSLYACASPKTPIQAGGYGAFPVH
Sequence of Mitogen-activated protein kinase 10 (Homo sapiens) (P53779 whole entry): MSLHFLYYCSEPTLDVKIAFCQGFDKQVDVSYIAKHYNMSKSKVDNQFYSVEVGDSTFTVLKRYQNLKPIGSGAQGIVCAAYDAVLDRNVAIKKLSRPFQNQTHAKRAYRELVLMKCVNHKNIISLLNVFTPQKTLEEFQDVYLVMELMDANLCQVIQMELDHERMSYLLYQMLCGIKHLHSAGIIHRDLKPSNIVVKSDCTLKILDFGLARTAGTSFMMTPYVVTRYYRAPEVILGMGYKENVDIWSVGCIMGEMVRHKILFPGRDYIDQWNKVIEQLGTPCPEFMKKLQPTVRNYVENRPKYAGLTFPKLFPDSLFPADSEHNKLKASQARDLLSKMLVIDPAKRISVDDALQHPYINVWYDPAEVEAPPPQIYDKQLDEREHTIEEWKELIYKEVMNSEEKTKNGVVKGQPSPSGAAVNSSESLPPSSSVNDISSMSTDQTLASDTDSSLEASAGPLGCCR

SMILES	inhibition [1]	inhibition [2]	inhibition [3]	inhibition [4]	inhibition [5]	inhibition [6]	inhibition [7]	inhibition [8]	Papp B→A [9]	inhibition [10]	inhibition [11]	inhibition [12]	inhibition [13]	inhibition [14]	inhibition [15]	inhibition [16]	inhibition [17]	inhibition [18]	inhibition [19]	inhibition [20]	also measured
CC(C)n1nc(C#Cc2cccc(NC(=O)c3cccc(C(F)(F)F)c3)c2)c2c(N)ncnc21	1%	2%	67%	62%	58%	22%	7%	-3%	10 nm/s	100%	5%	100%	3%	107%	10%	5%	11%	1%	1%	25%	inhibition [21]: 6%; inhibition [22]: 100%; inhibition [23]: -8%; pIC50 [24]: 8.70; inhibition [25]: -1%; inhibition [26]: 95%; inhibition [27]: 23%; inhibition [28]: 3%; inhibition [29]: 5%; inhibition [30]: 0%; inhibition [31]: 99%; inhibition [32]: 101%
CC(C)n1nc(C#Cc2cccc3cc(-c4cccc(C(F)(F)F)c4)ncc23)c2c(N)ncnc21	2%	0%	2%	5%	0%	2%	1%	-2%	26 nm/s	95%	1%	97%	6%	81%	4%	1%	-3%	-1%	2%	6%	inhibition [21]: 0%; inhibition [22]: 98%; inhibition [23]: 5%; pIC50 [24]: 7.85; inhibition [25]: 1%; inhibition [26]: 18%; inhibition [27]: 10%; inhibition [28]: 1%; inhibition [29]: -2%; inhibition [30]: -1%; inhibition [31]: 95%; inhibition [32]: 92%
